Measurements published in article PMC2720252 (Regenerative medicine, 2009).

Tests used:
Cx43 = experiment: Quantitative immunolabeling of Cx43 and ZO-1 in wound epidermis; type: in vivo; details: adult mouse wound epidermis, 24 h
In short: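 Paired peptide-treated and control wounds were taken from the same five adult mice. Peptide was given at 60 μM in 20% pluronic gel. Sections taken 24 h after injury were labelled with Cx43 and ZO-1 antibodies plus DAPI and imaged by laser scanning confocal microscopy. Epidermal Cx43 particle size, numerical density and total immunolabelled area were quantified.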

[1] = system: neutrophils at adult mouse excisional skin injuries; experiment: Neutrophil counts in H&E sections of adult excisional wounds; type: in vivo; details: 24 h and 4 days, three treatment and three control wounds, p < 0.01-0.001
[2] = system: neutrophils at 2 mm excisional wounds on neonatal mice; experiment: Whole-mount myeloperoxidase neutrophil density assay in neonatal wounds; type: in vivo, mouse; details: 48 h postwounding
In short: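 Two-day-old pups were sedated by hypothermia and given bilateral 2 mm punch wounds at least 1 cm apart; one wound per mouse received 60 μM peptide and the other vehicle. For the 48 h harvest, treatment was repeated at 24 h. Myeloperoxidase-positive cells were grid-counted blind. Analysis used Wilcoxon matched-pairs test.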

[3] = system: wounded skin of neonatal mice; experiment: Detection and distribution of peptide in wounded skin; type: in vivo, mouse; details: whole-mount skin, 60 μM, 2 h postwounding, streptavidin (Alexa 594) confocal
[4] = system: second PDZ domain (PDZ2) of zonula occludens (ZO)-1; details: cited from earlier work
[5] = system: 5 mm excisional wounds on adult CD-1 mice; type: in vivo, mouse; details: two blinded observers, vs vehicle
In short: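 Adult CD-1 mice received full-thickness 5 mm excisional wounds, treated immediately and again at 24 h with 20% pluronic gel with or without 60 μM peptide. Wound images were scored 0–5 by two observers blind to treatment. Redness/swelling was scored at 24 h and 4 days, and appearance/scarring (discoloration, smoothness) at 7 and 10 days. Each wound's score was the mean of both observers. Data came from nine experiments.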

[6] = system: 5 mm excisional wounds on adult CD-1 mice; experiment: Full-thickness 5 mm excisional wound closure in adult mice; type: in vivo, mouse
In short: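 Adult CD-1 mice received 5 mm full-thickness excisional wounds treated with 20% pluronic gel alone (n = 102) or with 60 μM peptide (n = 95). Gel was applied at wounding and again 24 h later. Wounds were imaged under anaesthesia at 1, 4, 7 and 10 days, and area was measured blind to treatment. There were nine independent experiments with 8–16 animals per group. Analysis used t-test with Bonferroni correction.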

[7] = system: healed excisional wounds of adult mice; experiment: Tensile testing to failure of skin strips with healed wounds; type: in vivo, mouse; details: 3 months postwounding
[8] = system: Cx43-expressing HeLa cells; details: cited from earlier work
[9] = adult mice, 5 mm excisional wound, 10-day time course, vs controls

## RQPKIWFPNRRKPWKKRPRPDDLEI [ACT1]
Cx43
  apically localized ZO-1 staining proximal to wound edge: reduction appeared to be more pronounced
Cx43; paired wounds on five mice
  average size of Cx43 particles (GJs): significant (p < 0.05) overall increase
  numerical density of Cx43 particles: significantly (p < 0.05) reduced
[1]
  neutrophil density: significant decreases
[2]
  localisation of neutrophils at wound: frequently sequestered in blood vessels
[3]
  spread of peptide in tissue after application to wound: could be observed in tissues surrounding the wound edges
[4]
  effect on Cx43-ZO-1 interaction: competitively inhibiting the interaction of endogenous Cx43 molecules with ZO-1
[5]; 7 and 10 days postwounding
  scarring/overall appearance score (0-5): significantly improved
[5]; 24 h and 4 days postwounding
  wound redness score (0-5): significantly decreased
[6]; [9]
  healed appearance (qualitative): less discolored appearance
  swelling / inflammation of wound (qualitative): less swollen and inflamed
[6]; nine independent experiments, 8-16 animals per group
  experiments with significantly accelerated closure rate: eight of the nine experiments
[7]
  overall appearance of healed wounds: improvement in overall appearance of the healed wounds is maintained
[8]; Cx43-expressing HeLa cells
  Cx43 distribution and levels: redistribution of Cx43 from a detergent-soluble to an insoluble fraction without causing changes in overall levels of the protein
  GJ aggregate size and number: increase in the size and decrease in the number of GJ aggregates
[8]; HeLa cells
  subcellular targeting of peptide: Cytoplasmic targeting
